Results published in ChEMBL document CHEMBL1134581, “Synthesis and in vitro antitumor activity of oligonucleotide-tethered and related platinum complexes” (J Med Chem, 2001).

Experiments:
Format in all cases: functional, cell-based, Homo sapiens
SK-OV-3 = assay: Growth and colony formation inhibition of SKOV-3 ovarian cancer cell lines
Method in brief: (§1)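 Colony formation in PA-1 (wt p53, 7 days of drug) and SKOV-3 (p53-null, 10 days of drug). Both in RPMI 1640 with 10% FBS and 2 mM L-glutamine, 300–500 cells/well, attached 1 day. Colonies stained with 0.1% crystal violet in methanol and counted. IC50 extrapolated; three experiments. Also an MTT assay: PA-1 1000 cells/well, 1 day attachment, 5 days of drug; SKOV-3 600 cells/well, 2 days attachment, 7 days of drug. MTT 5 h, DMSO, read at 570/630 nm; four experiments.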

[1] = Growth and colony formation inhibition of PA-1 ovarian cancer cell lines; method in brief: as §1
A2780 = assay: Growth and colony formation inhibition of A2780 ovarian cancer cell lines
Method in brief: (§2)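 Colony formation assay in A2780 (wt p53) and SW626 (mutant p53) monolayers, RPMI 1640 with 10% FBS and 2 mM L-glutamine, 37 °C, 5% CO2. 300–500 cells/well, attached 1 day, then serially diluted drug. Exposure 7 days for A2780, 10 days for SW626. Colonies fixed and stained with 0.1% crystal violet in methanol, then counted. IC50 extrapolated. Mean ± SD of three experiments.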

[2] = Growth and colony formation inhibition of SW626 ovarian cancer cell lines; method in brief: as §2
[3] = Growth and colony formation inhibition of VM-1 leukemia cancer cell lines
Method in brief: (§3)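 CEM and teniposide-resistant CEM/VM-1 leukemia cells in suspension, MEM with 10% FBS and 2 mM L-glutamine, 37 °C, 5% CO2. Exponentially growing cells seeded in triplicate at 3 × 10^5 cells/mL. Drugs dissolved in DMSO or PBS, serially diluted, 48 h exposure. Growth inhibition by Coulter counting. IC50 extrapolated from the concentration–% inhibition plot. Mean ± SD of three experiments.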

CCRF-CEM = assay: Growth and colony formation inhibition of CEM leukemia cancer cell lines; method in brief: as §3

Dichlorodiacetyl oxy-(ammino acetoxy ethylammino ethanol) platinum (II)
IC50 (SK-OV-3): 10 µM | IC50 [1]: 2.8 µM

Dichlorodiacetyl oxy-(ammino acetoxy butylammino ethanol) platinum (II)
IC50 (SK-OV-3): 22 µM | IC50 [1]: 0.8 µM

CISPLATIN
IC50 (A2780): 0.6 µM | IC50 (SK-OV-3): 0.5 µM | IC50 [2]: 0.5 µM | IC50 [3]: < 1 µM | IC50 [1]: 0.3 µM | IC50 (CCRF-CEM): < 1 µM

CARBOPLATIN
IC50 (SK-OV-3): 28.5 µM | IC50 [1]: 2.4 µM

DICHLORO(AMMINO ETHYLAMMINO ETHANOL) PLATINUM(II) [listing 1 of 2 here]
IC50 (SK-OV-3): 30 µM | IC50 [1]: 2.9 µM

Dichlorodi(3-hydroxypropylamine)platinum (II)
IC50 (SK-OV-3): 20 µM | IC50 [1]: 1.2 µM

Tetrachlorodi(4-hydroxybutylamine)platinum(IV)
IC50 (A2780): 2.2 µM | IC50 (SK-OV-3): 4 µM | IC50 [2]: 7 µM | IC50 [3]: 10 µM | IC50 [1]: 1 µM | IC50 (CCRF-CEM): 10 µM

Amminedichloro(4-hydroxybutylamine)platinum (II)
IC50 (SK-OV-3): 6 µM | IC50 [1]: 0.4 µM

Dichloro diacetyl oxy-(amino ethylamino ethanol) platinum
IC50 (A2780): 2.8 µM | IC50 (SK-OV-3): 24 µM | IC50 [2]: 28 µM | IC50 [3]: 7 µM | IC50 [1]: 1.5 µM | IC50 (CCRF-CEM): 7 µM

DICHLORO(AMMINO ETHYLAMMINO ETHANOL) PLATINUM(II) [listing 2 of 2 here]
IC50 (SK-OV-3): 26 µM | IC50 [1]: 1.7 µM

Tetrachlorodi(3-hydroxypropylamine)platinum(IV)
IC50 (A2780): 1.6 µM | IC50 (SK-OV-3): 10 µM | IC50 [2]: 3 µM | IC50 [3]: 5 µM | IC50 [1]: 0.6 µM | IC50 (CCRF-CEM): 8 µM

Amminedichloro(2-hydroxyethylamine)platinum (II)
IC50 (SK-OV-3): 13 µM | IC50 [1]: 0.7 µM

Amminetetrachloro(4-hydroxyethylamine)platinum(IV)
IC50 (SK-OV-3): 10 µM | IC50 [1]: 0.9 µM

Amminetetrachloro(4-hydroxybutylamine)platinum(IV)
IC50 (SK-OV-3): 9 µM | IC50 [1]: 0.2 µM

3-(7a-Chloro-7-diisopropylamino-hexahydro-6-oxa-1,3a-diaza-platinum-7lambda*5*-phospha-inden-7-yloxy)-propionitrile
IC50 (A2780): 125 µM | IC50 (SK-OV-3): > 200 µM | IC50 [2]: > 200 µM | IC50 [1]: 165 µM

Dichlorodi(4-hydroxybutylamine)platinum (II)
IC50 (SK-OV-3): 23 µM | IC50 [1]: 1.5 µM
